Source: ChEMBL document CHEMBL1126260, “Thromboxane receptor antagonism combined with thromboxane synthase inhibition. 2. Synthesis and biological activity of 8-(benzenesulfonamido)-7-(3-pyridinyl)octaonic acid and related compounds” (J Med Chem, 1992)

Key:
[1] = species: Homo sapiens; assay: Inhibitory activity against U-46,619-induced aggregation of washed human platelets.; format: functional
Summary of the method: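 Aspirin-treated, washed human platelets stimulated with U 46619 (stable PGH₂/TxA₂ mimic); aggregation inhibition measured; IC50.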

[2] = molecular target: T1, Thromboxane-A synthase (Homo sapiens, UniProt P24557); assay: Inhibitory activity against human Thromboxane A2 synthase
T1 sequence (P24557 whole entry): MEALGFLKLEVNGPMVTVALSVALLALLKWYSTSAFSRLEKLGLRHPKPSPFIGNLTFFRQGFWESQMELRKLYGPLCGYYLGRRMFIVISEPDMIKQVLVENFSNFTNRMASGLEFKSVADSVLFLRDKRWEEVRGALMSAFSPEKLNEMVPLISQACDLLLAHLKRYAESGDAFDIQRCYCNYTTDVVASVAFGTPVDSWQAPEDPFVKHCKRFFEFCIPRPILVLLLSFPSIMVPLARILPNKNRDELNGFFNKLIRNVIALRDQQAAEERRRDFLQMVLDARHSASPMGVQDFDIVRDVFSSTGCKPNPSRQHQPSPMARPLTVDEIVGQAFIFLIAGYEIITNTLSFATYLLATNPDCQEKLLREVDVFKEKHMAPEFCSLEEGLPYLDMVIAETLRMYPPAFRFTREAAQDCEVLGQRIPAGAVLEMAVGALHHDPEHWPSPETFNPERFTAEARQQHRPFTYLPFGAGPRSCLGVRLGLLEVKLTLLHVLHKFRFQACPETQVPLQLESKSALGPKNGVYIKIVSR
Summary of the method: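 Human platelet microsomal preparation incubated with (14C)arachidonic acid; thromboxane synthase inhibition read as reduced TxB₂ formation; IC50.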

[3] = species: Homo sapiens; assay: Antagonist activity against U-46,619-induced aggregation of platelet rich plasma (PRP); format: functional
Summary of the method: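 Human platelet-rich plasma stimulated with U 46619; aggregation inhibition measured; IC50.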

[4] = species: Oryctolagus cuniculus; assay: Antagonist activity against contraction of rabbit aortic strips; (agonist activity was observed at 10e-5-10e-7M); format: functional, Aorta
Summary of the method: (§1)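 Thoracic aorta segments (~3 cm) from anesthetized male New Zealand rabbits (1.4–2.4 kg), cleaned of fat; 2.0 g preload, 1 h equilibration. Contraction evoked by U 46619 (3 × 10⁻⁹ M) to plateau (20 min), then washed back to baseline. IC50 from a single determination.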

[5] = Ratio of platelet rich plasma to that of washed platelets
[6] = species: Oryctolagus cuniculus; assay: Antagonist activity against contraction of rabbit aortic strips; format: functional; details: Aorta; summary of the method: as §1

Row | SMILES | IC50 [1] | IC50 [2] | IC50 [3] | IC50 [4] | Ratio [5] | IC50 [6]
1 | CN(CC(CCCCCC(=O)O)c1cccnc1)S(=O)(=O)c1ccc(Cl)cc1 (stereo not drawn) | > 10000 nM | > 10000 nM |  |  |  | 
2 | NC(=O)CCCCCC(CNS(=O)(=O)c1ccccc1)c1cccnc1 (stereo not drawn) | > 10000 nM | > 10000 nM |  |  |  | 
3 | O=C(O)CCCCC(CNS(=O)(=O)c1ccc(Cl)cc1)c1cccnc1 (stereo not drawn) | 80 nM | 77 nM |  |  |  | 
4 | COC(=O)CCCCCC(CNS(=O)(=O)c1ccccc1)c1cccnc1 (stereo not drawn) | > 10000 nM | > 10000 nM |  |  |  | 
5 | O=C(O)CCCCCC(CNS(=O)(=O)c1ccc([N+](=O)[O-])cc1)c1cccnc1 (stereo not drawn) | 70 nM | 120 nM |  |  |  | 
6 | COc1ccc(S(=O)(=O)NCC(CCCCCC(=O)O)c2cccnc2)cc1 (stereo not drawn) | 300 nM | 940 nM |  |  |  | 
7 | Cl.O=C(O)CCCCCCC(CNS(=O)(=O)c1ccc(Cl)cc1)c1cccnc1 (stereo not drawn) | 10 nM | 240 nM | 200 nM | Agonist | 20 | 
8 | Cl.O=C(O)CCCCCC(CNS(=O)(=O)c1ccc(Cl)cc1)c1cccnc1 (stereo not drawn) |  |  | 600 nM | Agonist | 30 | 
9 | O=C(O)CCCC(CNS(=O)(=O)c1ccc(Cl)cc1)c1cccnc1 (stereo not drawn) | > 10000 nM | 2000 nM |  |  |  | 
10 | Cc1ccccc1S(=O)(=O)NCC(CCCCCC(=O)O)c1cccnc1 (stereo not drawn) | 380 nM | 200 nM |  |  |  | 
11 | Cc1ccc(S(=O)(=O)NCC(CCCCCC(=O)O)c2cccnc2)cc1 (stereo not drawn) | 200 nM | 50 nM |  |  |  | 
12 | O=C(O)CCCCCC(CNS(=O)(=O)c1ccc(C(=O)O)cc1)c1cccnc1 (stereo not drawn) | > 10000 nM | > 10000 nM |  |  |  | 
13 | Cl.O=C(O)CCCCCC(CNS(=O)(=O)c1ccc(Cl)c(Cl)c1)c1cccnc1 (stereo not drawn) | 80 nM | 40 nM | 2500 nM |  | 32 | 1000 nM
14 | Cl.O=C(O)CCCCCC(CNS(=O)(=O)c1ccccc1)c1cccnc1 (stereo in doubt; 6) | 250 nM | 210 nM | 2100 nM |  | 8.2 | 400 nM
15 | O=C(O)CCCCCC(CNS(=O)(=O)c1ccccc1)c1cccnc1 (stereo in doubt; 25) | 250 nM | > 10000 nM |  |  |  | 
16 | O=C(O)COc1ccc(CCNS(=O)(=O)c2ccccc2)cc1 [SULOTROBAN] | 1500 nM |  | 4000 nM |  | 2.6 | 
